From ChEMBL document CHEMBL3774376, “Synthesis, and anticonvulsant activity of new amides derived from 3-methyl- or 3-ethyl-3-methyl-2,5-dioxo-pyrrolidin-1-yl-acetic acids” (Bioorg Med Chem, 2016) come the findings set out here.

The source made the active and inactive calls. The rule behind the calls is not given here.

The test system of data set [1] is Mus musculus. Put plainly: Neurotoxicity in CD1 albino mouse assessed as acute motor impairment at 100 to 300 mg/kg, ip after 0.5 hrs by rotarod test. The format is toxicity, organism-based. The note with it: in vivo. In short, it runs like this:
(§1)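 Male CD-1 mice given 30, 100 or 300 mg/kg ip in 0.5% methylcellulose, tested at 0.5 and 4 h. Motor impairment was scored as failure to keep balance for at least 1 min on a rod rotating at 10 rpm. Minimum dose causing impairment reported.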
On the technique in general: In the rotarod test animals must keep their balance on a rotating rod.

Data set [2] relates to Mus musculus. The data set is described as follows: Neurotoxicity in CD1 albino mouse assessed as acute motor impairment at 100 to 300 mg/kg, ip after 4 hrs by rotarod test. The class given is toxicity, organism-based. The note with it: in vivo. In short, it runs like this:
as §1

The subject of data set [3] is Mus musculus. The data set is described as follows: Anticonvulsant activity in ip dosed CD1 albino mouse assessed as time to peak effect. The class given is functional. The gist of the method:
(§2)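 Quantitation in male CD-1 mice dosed ip at the previously estimated time of peak effect. Seizures were induced by MES or by sc pentylenetetrazole 85 mg/kg; rotarod at 10 rpm assessed motor impairment. Groups of six, at least three doses giving 10-90% effect.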

The nature of data set [4]: Neurotoxicity in ip dosed CD1 albino mouse assessed as acute motor impairment by rotarod test. The format is toxicity, organism-based. The note with it: in vivo. In short, it runs like this:
as §2

For data set [5], the species on record is Mus musculus. Put plainly: Protection index, ratio of TD50 for CD1 albino mouse to ED50 for protection against maximal electroshock-induced seizures in CD1 albino mouse. In short, it runs like this: as §2
For data set [6], the system named is Mus musculus. Put plainly: Local anesthetic activity in CD1 albino mouse assessed prolongation of time reaction at 2 % concentration after 20 secs by tail immersion test relative to vehicle control. The class given is functional. In short, it runs like this: (§3)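 Compound at 1 or 2% in 0.5% methylcellulose, injected sc (0.2 ml) about 1 cm from the tail root of male CD-1 mice. After 15 min, the distal 3 cm of the tail was immersed in 50 ± 0.5 °C water and withdrawal time measured, cut off at 20 s. n=8; mean ± SEM; % prolongation relative to vehicle.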

Data set [7] deals with Mus musculus. The data set is described as follows: Local anesthetic activity in CD1 albino mouse assessed prolongation of time reaction at 1 % concentration after 20 secs by tail immersion test relative to vehicle control. The format is functional. The gist of the method: as §3
Another data set is filed under the species Rattus norvegicus. Put plainly: Displacement of [3H]BTX from voltage-sensitive Na+ channel site 2 in rat cerebral cortex synaptoneurosomes at 100 uM after 60 mins by liquid scintillation spectroscopic analysis. The class given is tissue-based. The gist of the method: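 Cerebral cortex synaptoneurosomes from rat, tested at 100 µM for inhibition of specific [3H]BTX binding to the voltage-sensitive Na+ channel site 2. Reported as % inhibition of control specific binding; run commercially.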

For data set [8], the system named is Mus musculus. Put plainly: Anticonvulsant activity in CD1 albino mouse assessed as protection against maximal electroshock-induced seizures at 100 to 300 mg/kg, ip after 0.5 hrs. The class given is functional. The note with it: read-out: MED. A general note: Protection in the maximal electroshock model is a classic sign of anticonvulsant action.
Data set [9] has as its system Mus musculus. The data set is described as follows: Anticonvulsant activity in CD1 albino mouse assessed as protection against maximal electroshock-induced seizures at 100 to 300 mg/kg, ip after 4 hrs. The class given is functional. The note with it: read-out: MED.
The subject of data set [10] is Mus musculus. The data set is described as follows: Anticonvulsant activity in CD1 albino mouse assessed as protection against subcutaneous pentylenetetrazole-induced seizures at 300 mg/kg, ip after 0.5 hrs. The class given is functional, organism-based. In short, it runs like this: (§4)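 Male CD-1 mice (16-26 g), compounds ip in 0.5% methylcellulose/water at 30, 100 or 300 mg/kg, 3-4 per group. At 0.5 or 4 h, pentylenetetrazole 85 mg/kg was injected sc. Protection was absence of clonic convulsions (at least 5 s) over a 30 min observation. Minimum active dose recorded.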

Data set [11] concerns Mus musculus. The data set is described as follows: Anticonvulsant activity in CD1 albino mouse assessed as protection against subcutaneous pentylenetetrazole-induced seizures at 300 mg/kg, ip after 4 hrs. The format is functional, organism-based. The gist of the method:
as §4

The subject of data set [12] is Mus musculus. The data set is described as follows: Neurotoxicity in CD1 albino mouse assessed as acute motor impairment at 300 mg/kg, ip after 4 hrs by rotarod test. The class given is toxicity, organism-based. The note with it: in vivo. In short, it runs like this: as §1
The subject of data set [13] is Mus musculus. Put plainly: Anticonvulsant activity in CD1 mouse assessed as protection against 32 mA-current- for 3 secs induced seizure at 100 mg/kg, ip after 0.25 hrs by 6Hz psychomotor seizure test. The class given is functional. The gist of the method:
(§5)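 Male CD-1 mice given 100 mg/kg ip in 0.5% methylcellulose, four per time point. Corneal stimulation at 32 mA, 0.2 ms monopolar rectangular pulses at 6 Hz for 3 s, from a constant-current device. A mouse was protected if it resumed normal exploratory behavior within 10 s. Reported as number protected over number tested.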

The test system of data set [14] is Mus musculus. The data set is described as follows: Anticonvulsant activity in CD1 mouse assessed as protection against 32 mA-current- for 3 secs induced seizure at 100 mg/kg, ip after 0.5 hrs by 6Hz psychomotor seizure test. The class given is functional. The gist of the method:
as §5

Data set [15] concerns Mus musculus. Put plainly: Anticonvulsant activity in CD1 mouse assessed as protection against 32 mA-current- for 3 secs induced seizure at 100 mg/kg, ip after 2 hrs by 6Hz psychomotor seizure test. The format is functional, organism-based. In short, it runs like this:
as §5

Data set [16] deals with Mus musculus. The data set is described as follows: Anticonvulsant activity in ip dosed CD1 albino mouse assessed as protection against subcutaneous pentylenetetrazole-induced seizures. The class given is functional. In short, it runs like this:
as §2

The subject of data set [17] is Mus musculus. The data set is described as follows: Protection index, ratio of TD50 for CD1 albino mouse to ED50 for protection against subcutaneous pentylenetetrazole-induced seizures in CD1 albino mouse. In short, it runs like this: as §2
The subject of data set [18] is Mus musculus. Put plainly: Antinociceptive activity in CD1 albino mouse assessed as reduction of formalin-induced licking response in neurogenic phase at 69.05 mg/kg, ip preincubated for 30 mins measured after 5 mins. The class given is functional, organism-based.
For data set [19], the system named is Mus musculus. Put plainly: Antinociceptive activity in CD1 albino mouse assessed as reduction of formalin-induced licking response in inflammatory phase at 69.05 mg/kg, ip preincubated for 30 mins measured after 15 to 20 mins. Set-up: scale not given: the % may be the effect or the level left. The format is functional.
Data set [20] concerns Mus musculus. The data set is described as follows: Antinociceptive activity in CD1 albino mouse assessed as reduction of formalin-induced licking response in neurogenic phase at 69.05 mg/kg, ip preincubated for 30 mins measured after 25 to 30 mins. The format is functional. On the set-up: scale not given: the % may be the effect or the level left.
Data set [21] deals with Mus musculus. Put plainly: Anticonvulsant activity in ip dosed CD1 albino mouse assessed as protection against maximal electroshock-induced seizures. The class given is functional.
For data set [22], the system named is Mus musculus. The data set is described as follows: Anticonvulsant activity in CD1 albino mouse assessed as protection against maximal electroshock-induced seizures at 300 mg/kg, ip after 4 hrs. The class given is functional, organism-based.
Data set [23] has as its system Mus musculus. Put plainly: Anticonvulsant activity in CD1 albino mouse assessed as protection against subcutaneous pentylenetetrazole-induced seizures at 100 to 300 mg/kg, ip after 0.5 hrs. The class given is functional. The note with it: CD1, 0.5 h, read-out: MED. In short, it runs like this: as §4
For data set [24], the system named is Mus musculus. Put plainly: Neurotoxicity in CD1 albino mouse assessed as acute motor impairment at 300 mg/kg, ip measured after 0.5 hrs by rotarod test. The format is toxicity, organism-based. The note with it: in vivo. In short, it runs like this: as §1
Data set [25] concerns Mus musculus. The data set is described as follows: Antinociceptive activity in CD1 albino mouse assessed as reduction of formalin-induced licking response in neurogenic phase at 82.74 mg/kg, ip preincubated for 30 mins measured after 5 mins. The format is functional. Set-up: scale not given: the % may be the effect or the level left.
The test system of data set [26] is Mus musculus. Put plainly: Antinociceptive activity in CD1 albino mouse assessed as reduction of formalin-induced licking response in inflammatory phase at 82.74 mg/kg, ip preincubated for 30 mins measured after 15 to 20 mins. The format is functional. Set-up: scale not given: the % may be the effect or the level left.
Data set [27] deals with Mus musculus. The data set is described as follows: Antinociceptive activity in CD1 albino mouse assessed as reduction of formalin-induced licking response in inflammatory phase at 82.74 mg/kg, ip preincubated for 30 mins measured after 20 to 25 mins. The format is functional. Set-up: scale not given: the % may be the effect or the level left.
Data set [28] concerns Mus musculus. The data set is described as follows: Antinociceptive activity in CD1 albino mouse assessed as reduction of formalin-induced licking response in inflammatory phase at 82.74 mg/kg, ip preincubated for 30 mins measured after 25 to 30 mins. The class given is functional. On the set-up: scale not given: the % may be the effect or the level left.

A word on the TD50: it is the dose at which the toxic effect under study appears in half of the subjects. The term inhibition denotes the relative decrease from the control value, in per cent. `O=C1NC(=O)C(c2ccccc2)(c2ccccc2)N1` [PHENYTOIN]: the MTC in the data set on Mus musculus [1] and with Mus musculus [2] was 100 mg/kg in each case. The Time with Mus musculus [3] was determined as 1 h. The TD50 in data set [4] was 56.9 mg/kg. Further, the “Ratio TD50/ED50” value in the data set listed under Mus musculus [5] came to 8.56. Also, the Activity with Mus musculus [6] stood at 84%; in the data set on Mus musculus [7], 18%. The molecule also returned an inhibition in the data set filed under Rattus norvegicus of 53.9%. The minimal effective dose in the data set with Mus musculus [8] and with Mus musculus [9] was 30 mg/kg in each case. For the same molecule, the result in the data set on Mus musculus [10] and in the data set on Mus musculus [11] was inactive.
Broadly, the ED50 is the dose that gives a 50% effect, or the effect in half of the subjects. With `CCC1(C)CC(=O)N(CC(=O)N2CCN(c3ccc(F)cc3)CC2)C1=O` (stereo not given), the MTC in the data set on Mus musculus [1] was determined as 300 mg/kg. In addition, the Activity result with Mus musculus [12] is on record as “Non-toxic”; in the data set with Mus musculus [13] it was 75%; with Mus musculus [14], 75%; in the data set on Mus musculus [19] it was 93%; in the data set on Mus musculus [20] it was 92%; in the data set with Mus musculus [6], 61%. In addition, the result in the data set on Mus musculus [15], in the data set with Mus musculus [18], in the data set on Mus musculus [22] and in the data set with Mus musculus [11] was inactive. The Time with Mus musculus [3] was 0.5 h. The ED50 in the data set on Mus musculus [16] was 130 mg/kg; in the data set with Mus musculus [21], 69 mg/kg. For the same molecule, the TD50 in data set [4] is 191 mg/kg. The “Ratio TD50/ED50” value is given as 2.76 in the data set listed under Mus musculus [5] and 1.47 with Mus musculus [17]. Moreover, the inhibition in the data set filed under Rattus norvegicus was 32.5%. The minimal effective dose with Mus musculus [8] and in the data set with Mus musculus [23] was 100 mg/kg each time.
For `CC1CC(=O)N(CC(=O)N2CCN(c3cccc(Cl)c3)CC2)C1=O` (stereo not given), the Activity result is recorded as “Non-toxic” in the data set with Mus musculus [24]; “Non-toxic” with Mus musculus [12]; 67% with Mus musculus [25]; 98% with Mus musculus [26]; 100% in the data set on Mus musculus [27]; 96% in the data set on Mus musculus [28]. Also, in the data set on Mus musculus [6], the Activity is recorded as 17%. Further, the Time in the data set on Mus musculus [3] stood at 1 h. Besides, the ED50 is 40.3 mg/kg in the data set with Mus musculus [16] and 82.7 mg/kg with Mus musculus [21]. For the same molecule, the TD50 in data set [4] turned out to be 323 mg/kg. Also, the “Ratio TD50/ED50” value in the data set listed under Mus musculus [5] is listed as 3.91; in the data set with Mus musculus [17], 8. The molecule also gave an inhibition in the data set filed under Rattus norvegicus of 28.5%. Besides, the minimal effective dose came out at 100 mg/kg with Mus musculus [8], 300 mg/kg with Mus musculus [9] and 100 mg/kg with Mus musculus [23]. The outcome in the data set on Mus musculus [11] was inactive.
